Assay results reported in ChEMBL document CHEMBL1148296, “Syntheses, calcium channel agonist-antagonist modulation activities, and nitric oxide release studies of nitrooxyalkyl 1,4-dihydro-2,6-dimethyl-3-nitro-4-(2,1,3-benzoxadiazol-4-yl)pyridine-5-carboxylate racemates, enantiomers, and diastereomers” (J Med Chem, 2004).

How the values were obtained:
Cavia porcellus [1] = species: Cavia porcellus; assay: In vitro nitric oxide release incubated in the absence of N-acetyl-cysteamine in phosphate buffer; format: functional
Summary of the method: (§1)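 Compound (0.0075 mmol) stirred under argon at 37 °C for 1 h in 0.1 M phosphate buffer pH 7.40/acetonitrile 1:1; line 6 with N-acetylcysteamine 1 equiv per ONO2, line 5 without. After air exposure, Griess reagent 10 min, A540; nitrite quantified against 3–24 µM NaNO2 standards; % NO from one ONO2, control without compound, n = 3.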

Cavia porcellus [2] = species: Cavia porcellus; assay: In vitro nitric oxide release incubated in the presence of N-acetyl-cysteamine in phosphate buffer; format: functional; summary of the method: as §1

O=[N+]([O-])OCC(CO[N+](=O)[O-])O[N+](=O)[O-] [NITROGLYCERIN]
Release (Cavia porcellus [1]): 0.18% | Release (Cavia porcellus [2]): 5.3%
